In ChEMBL document CHEMBL3588826, “Chimeric derivatives of functionalized amino acids and α-aminoamides: compounds with anticonvulsant activity in seizure models and inhibitory actions on central, peripheral, and cardiac isoforms of voltage-gated sodium channels” (Bioorg Med Chem, 2015):
Activity calls are given as the source filed them. The calls are words filed in the database; no cut-off is given here.

Key:
[1] = molecular target: Sodium channel protein type 9 subunit alpha (Homo sapiens) (UniProt Q15858); test: Inhibition of human Nav1.7 expressed in HEK293 cells assessed as half-maximal voltage for steady state activation at 10 uM by whole cell patch-clamp electrophysiology (reference value: -27.13 +/-4.01 mV); type: cell-based
[2] = molecular target: Sodium channel protein type 1 subunit alpha (Homo sapiens) (UniProt P35498); test: Inhibition of human Nav1.1 expressed in HEK293 cells assessed as half-maximal voltage for steady state fast-inactivation at 10 uM by whole cell patch-clamp electrophysiology (reference value: -64.11 +/-3.63 mV); type: cell-based
CAD [3] = test: Inhibition of voltage-gated sodium channel in mouse CAD cells assessed as half-maximal voltage for steady state fast-inactivation at 10 uM by whole cell patch-clamp electrophysiology (reference value: -69.1 +/-3.6 mV); type: cell-based
How it was run: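 CAD cells, whole-cell voltage clamp at room temperature. Prepulses from −120 to −10 mV in 10 mV steps for 500 ms, then a 0 mV, 20 ms test pulse. V1/2 from single-Boltzmann fits to individual cells, averaged (mean ± SEM). Compared with 0.1% DMSO by Student's t-test.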

Cytochrome P450 2C9 = Cytochrome P450 2C9 (Homo sapiens, UniProt P11712); test: Inhibition of human CYP2C9 at 10 uM; type: ADME
How it was run: (§1)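 Test compound at 10 μM against a human CYP450 panel (CYP1A2, 2B6, 2C8, 2C9, 2C19, 2D6, 3A4/5). Direct inhibition was measured, and time-dependent inhibition was measured after a 30-min preincubation.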

Rattus norvegicus [4] = test: Toxicity in po dosed Sprague-Dawley rat assessed as adverse effects administered via gavage; type: organism-based; settings: in vivo
How it was run: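 Non-GLP 7-day repeated-dose study in female Sprague-Dawley rats, given by oral gavage at 20, 60 and 180 mg/kg/day. Endpoints: weight bearing, gait coordination, respiratory rate, relative organ weights, clinical chemistry and gross pathology, giving a NOAEL. The ratio divides the NOAEL by the oral MES ED50.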

Rattus norvegicus [5] = test: Toxicity in po dosed Sprague-Dawley rat assessed as gross pathological changes administered via gavage; type: organism-based; settings: in vivo
How it was run: (§2)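 Non-GLP repeated-dose study: female Sprague-Dawley rats given compound by oral gavage once daily for 7 days at 20, 60 and 180 mg/kg/day. Endpoints included weight bearing, gait coordination, respiratory rate, relative organ weights (liver, spleen, thymus), clinical chemistry and gross pathology; NOAEL derived.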

Rattus norvegicus [6] = test: Toxicity in po dosed Sprague-Dawley rat assessed as decrease in thymus weight administered via gavage; type: organism-based; settings: in vivo; how it was run: as §2
[7] = molecular target: Sodium channel protein type 3 subunit alpha (Rattus norvegicus) (UniProt P08104); test: Frequency-dependent inhibition of rat Nav1.3 expressed in HEK293 cells assessed as current amplitude at 10 uM by whole cell patch-clamp electrophysiology; type: cell-based
How it was run: (§3)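 Stable HEK293 lines expressing hNav1.1, rNav1.3, hNav1.7 or hNav1.5 were recorded by whole-cell voltage clamp at room temperature, with 10 μM compound versus 0.1% DMSO. A 30-pulse train was applied, and the read-out was the fraction of current remaining at the last pulse normalized to the first. Nav1.5 used hyperpolarized protocols.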

[8] = Half life in Sprague-Dawley rat at 20 mg/kg, po; type: ADME, organism-based; settings: in vivo
How it was run: (§4)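 Pharmacokinetics in Sprague-Dawley rats given a single iv dose of 5 mg/kg or an oral dose of 20 mg/kg.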

[9] = Neurotoxicity in ip dosed albino Carworth Farms No. 1 mouse measured at 0.25 hrs by rotarod test; type: toxicity, organism-based; settings: in vivo
[10] = molecular target: Sodium channel protein type 9 subunit alpha (Homo sapiens) (UniProt Q15858); test: Inhibition of human Nav1.7 expressed in HEK293 cells assessed as transition of channels to slow-inactivated state at 10 uM measured at -50 mV by whole cell patch-clamp electrophysiology; type: cell-based
How it was run: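 HEK293 cells stably expressing hNav1.1, rNav1.3, hNav1.7 or hNav1.5 were grown in DMEM with 10% FBS. Recordings were whole-cell voltage clamp at room temperature, with 10 μM compound versus 0.1% DMSO. Slow inactivation at −50 mV was calculated as 1 minus normalized peak INa. Nav1.5 used hyperpolarized protocols. Data are from 5–6 cells.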

Rattus norvegicus [11] = test: Toxicity in po dosed Sprague-Dawley rat assessed as decrease in spleen weight administered via gavage; type: organism-based; settings: in vivo
How it was run: (§5)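 Non-GLP 7-day repeated-dose study in female Sprague-Dawley rats given oral gavage at 20, 60 and 180 mg/kg/day. Endpoints were weight bearing, gait coordination, respiratory rate, relative organ weights, clinical chemistry and gross pathology, with NOAEL determined.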

Rattus norvegicus [12] = test: Bioavailability in Sprague-Dawley rat at 5 mg/kg, iv and 20 mg/kg, po; type: ADME, organism-based; settings: in vivo; how it was run: as §4
Rattus norvegicus [13] = test: Toxicity in po dosed Sprague-Dawley rat assessed as coordination in gait administered via gavage; type: organism-based; settings: in vivo; how it was run: as §5
CAD [14] = test: Inhibition of voltage-gated sodium channel in mouse CAD cells assessed as transition of channels to slow-inactivated state by whole cell patch-clamp electrophysiology; type: cell-based
How it was run: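 CAD cells were grown in Ham's F12/DMEM with 10% FBS at 37 °C and 5% CO2, then recorded by whole-cell voltage clamp at room temperature. A concentration range of compound was tested versus 0.1% DMSO. Slow inactivation was measured at −50 and +20 mV, and IC50 was derived from concentration-response curves.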

CAD [15] = test: Frequency-dependent inhibition of voltage-gated sodium channel in mouse CAD cells assessed as decrease in current amplitude at 10 uM by whole cell patch-clamp electrophysiology; type: cell-based
How it was run: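 CAD cells, whole-cell voltage clamp at room temperature, with compound at 1, 10 or 30 μM against 0.1% DMSO. Thirty identical test pulses were given at 10 Hz. Current was normalized as peak at pulse N over pulse 1, and the maximal decrement was read at the end of the train. One-way ANOVA with Dunnett's test; 4–10 cells per condition.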

[16] = molecular target: Sodium channel protein type 1 subunit alpha (Homo sapiens) (UniProt P35498); test: Frequency-dependent inhibition of human Nav1.1 expressed in HEK293 cells assessed as current amplitude at 10 uM by whole cell patch-clamp electrophysiology; type: cell-based; how it was run: as §3
CYP2C8 = molecular target: T1, CYP2C8 (Homo sapiens, UniProt P10632); test: Time-dependent inhibition of human CYP2C8 measured after 30 mins preincubation period; type: ADME; how it was run: as §1
T1 sequence (P10632 whole entry): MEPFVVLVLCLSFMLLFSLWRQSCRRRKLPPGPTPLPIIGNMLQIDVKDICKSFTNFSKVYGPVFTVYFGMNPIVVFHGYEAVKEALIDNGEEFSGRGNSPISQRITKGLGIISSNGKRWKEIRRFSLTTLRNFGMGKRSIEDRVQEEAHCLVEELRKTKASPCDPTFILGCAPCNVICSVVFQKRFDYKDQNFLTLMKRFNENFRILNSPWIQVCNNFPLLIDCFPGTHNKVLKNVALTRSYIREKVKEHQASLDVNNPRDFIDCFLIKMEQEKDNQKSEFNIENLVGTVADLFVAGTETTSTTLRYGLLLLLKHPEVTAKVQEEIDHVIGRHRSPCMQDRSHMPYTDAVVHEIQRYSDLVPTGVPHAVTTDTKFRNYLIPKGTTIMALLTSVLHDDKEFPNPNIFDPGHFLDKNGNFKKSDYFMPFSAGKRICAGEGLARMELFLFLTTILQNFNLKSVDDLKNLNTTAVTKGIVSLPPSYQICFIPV

Rattus norvegicus [17] = test: Toxicity in po dosed Sprague-Dawley rat assessed as changes in clinical chemistry parameters administered via gavage; type: organism-based; settings: in vivo; how it was run: as §5

Chain of Sodium channel protein type 9 subunit alpha (Homo sapiens) (Q15858 whole entry, looked up): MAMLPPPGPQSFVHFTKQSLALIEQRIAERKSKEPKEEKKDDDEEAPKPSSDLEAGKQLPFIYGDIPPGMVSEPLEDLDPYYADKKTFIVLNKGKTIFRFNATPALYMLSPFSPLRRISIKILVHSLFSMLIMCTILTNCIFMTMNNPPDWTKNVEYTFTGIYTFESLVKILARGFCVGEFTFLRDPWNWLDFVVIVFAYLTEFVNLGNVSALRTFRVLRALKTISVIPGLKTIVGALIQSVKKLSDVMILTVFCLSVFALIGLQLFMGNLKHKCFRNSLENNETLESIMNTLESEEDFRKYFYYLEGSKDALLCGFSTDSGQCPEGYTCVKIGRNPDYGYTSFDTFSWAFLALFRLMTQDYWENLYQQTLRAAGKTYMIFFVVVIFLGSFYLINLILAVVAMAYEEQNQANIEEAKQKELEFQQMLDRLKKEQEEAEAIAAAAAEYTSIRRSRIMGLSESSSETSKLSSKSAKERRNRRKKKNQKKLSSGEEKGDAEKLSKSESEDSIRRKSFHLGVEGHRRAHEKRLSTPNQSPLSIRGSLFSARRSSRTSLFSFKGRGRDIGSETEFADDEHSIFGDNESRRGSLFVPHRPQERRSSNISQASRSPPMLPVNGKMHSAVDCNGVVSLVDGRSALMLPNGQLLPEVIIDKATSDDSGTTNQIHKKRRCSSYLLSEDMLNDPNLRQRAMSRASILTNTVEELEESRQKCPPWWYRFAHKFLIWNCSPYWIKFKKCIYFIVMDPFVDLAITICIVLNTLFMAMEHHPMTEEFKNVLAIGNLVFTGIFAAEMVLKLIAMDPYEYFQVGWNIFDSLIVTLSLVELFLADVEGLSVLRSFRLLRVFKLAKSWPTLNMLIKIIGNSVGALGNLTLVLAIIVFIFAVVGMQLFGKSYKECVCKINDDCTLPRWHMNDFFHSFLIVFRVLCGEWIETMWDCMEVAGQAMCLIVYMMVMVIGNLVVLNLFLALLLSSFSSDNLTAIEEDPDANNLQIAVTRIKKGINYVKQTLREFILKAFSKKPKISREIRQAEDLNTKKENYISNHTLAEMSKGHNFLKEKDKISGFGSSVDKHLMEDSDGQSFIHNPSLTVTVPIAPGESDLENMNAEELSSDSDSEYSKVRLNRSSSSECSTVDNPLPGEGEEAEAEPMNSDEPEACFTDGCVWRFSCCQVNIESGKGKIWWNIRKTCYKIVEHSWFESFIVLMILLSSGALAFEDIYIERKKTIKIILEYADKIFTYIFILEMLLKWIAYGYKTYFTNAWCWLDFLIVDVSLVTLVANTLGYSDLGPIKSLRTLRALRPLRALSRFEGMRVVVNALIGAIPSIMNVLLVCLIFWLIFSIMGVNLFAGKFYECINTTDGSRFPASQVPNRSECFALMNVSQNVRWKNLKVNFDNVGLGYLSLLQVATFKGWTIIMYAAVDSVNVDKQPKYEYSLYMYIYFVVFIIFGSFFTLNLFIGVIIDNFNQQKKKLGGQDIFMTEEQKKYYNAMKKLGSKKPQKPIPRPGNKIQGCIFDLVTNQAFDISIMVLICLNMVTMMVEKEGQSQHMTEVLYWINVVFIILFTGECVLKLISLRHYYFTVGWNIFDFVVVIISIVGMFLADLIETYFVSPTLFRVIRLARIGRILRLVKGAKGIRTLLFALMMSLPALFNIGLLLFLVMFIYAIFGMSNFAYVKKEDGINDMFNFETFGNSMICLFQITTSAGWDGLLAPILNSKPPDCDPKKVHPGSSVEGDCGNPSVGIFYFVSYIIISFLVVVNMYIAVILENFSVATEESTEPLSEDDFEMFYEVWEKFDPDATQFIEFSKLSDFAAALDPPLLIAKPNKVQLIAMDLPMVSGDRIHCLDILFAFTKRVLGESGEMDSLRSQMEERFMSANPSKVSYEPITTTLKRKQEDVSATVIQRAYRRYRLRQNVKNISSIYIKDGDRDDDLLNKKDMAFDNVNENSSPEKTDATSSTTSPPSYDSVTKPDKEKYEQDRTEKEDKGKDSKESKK
Chain of Sodium channel protein type 3 subunit alpha (Rattus norvegicus) (P08104 whole entry): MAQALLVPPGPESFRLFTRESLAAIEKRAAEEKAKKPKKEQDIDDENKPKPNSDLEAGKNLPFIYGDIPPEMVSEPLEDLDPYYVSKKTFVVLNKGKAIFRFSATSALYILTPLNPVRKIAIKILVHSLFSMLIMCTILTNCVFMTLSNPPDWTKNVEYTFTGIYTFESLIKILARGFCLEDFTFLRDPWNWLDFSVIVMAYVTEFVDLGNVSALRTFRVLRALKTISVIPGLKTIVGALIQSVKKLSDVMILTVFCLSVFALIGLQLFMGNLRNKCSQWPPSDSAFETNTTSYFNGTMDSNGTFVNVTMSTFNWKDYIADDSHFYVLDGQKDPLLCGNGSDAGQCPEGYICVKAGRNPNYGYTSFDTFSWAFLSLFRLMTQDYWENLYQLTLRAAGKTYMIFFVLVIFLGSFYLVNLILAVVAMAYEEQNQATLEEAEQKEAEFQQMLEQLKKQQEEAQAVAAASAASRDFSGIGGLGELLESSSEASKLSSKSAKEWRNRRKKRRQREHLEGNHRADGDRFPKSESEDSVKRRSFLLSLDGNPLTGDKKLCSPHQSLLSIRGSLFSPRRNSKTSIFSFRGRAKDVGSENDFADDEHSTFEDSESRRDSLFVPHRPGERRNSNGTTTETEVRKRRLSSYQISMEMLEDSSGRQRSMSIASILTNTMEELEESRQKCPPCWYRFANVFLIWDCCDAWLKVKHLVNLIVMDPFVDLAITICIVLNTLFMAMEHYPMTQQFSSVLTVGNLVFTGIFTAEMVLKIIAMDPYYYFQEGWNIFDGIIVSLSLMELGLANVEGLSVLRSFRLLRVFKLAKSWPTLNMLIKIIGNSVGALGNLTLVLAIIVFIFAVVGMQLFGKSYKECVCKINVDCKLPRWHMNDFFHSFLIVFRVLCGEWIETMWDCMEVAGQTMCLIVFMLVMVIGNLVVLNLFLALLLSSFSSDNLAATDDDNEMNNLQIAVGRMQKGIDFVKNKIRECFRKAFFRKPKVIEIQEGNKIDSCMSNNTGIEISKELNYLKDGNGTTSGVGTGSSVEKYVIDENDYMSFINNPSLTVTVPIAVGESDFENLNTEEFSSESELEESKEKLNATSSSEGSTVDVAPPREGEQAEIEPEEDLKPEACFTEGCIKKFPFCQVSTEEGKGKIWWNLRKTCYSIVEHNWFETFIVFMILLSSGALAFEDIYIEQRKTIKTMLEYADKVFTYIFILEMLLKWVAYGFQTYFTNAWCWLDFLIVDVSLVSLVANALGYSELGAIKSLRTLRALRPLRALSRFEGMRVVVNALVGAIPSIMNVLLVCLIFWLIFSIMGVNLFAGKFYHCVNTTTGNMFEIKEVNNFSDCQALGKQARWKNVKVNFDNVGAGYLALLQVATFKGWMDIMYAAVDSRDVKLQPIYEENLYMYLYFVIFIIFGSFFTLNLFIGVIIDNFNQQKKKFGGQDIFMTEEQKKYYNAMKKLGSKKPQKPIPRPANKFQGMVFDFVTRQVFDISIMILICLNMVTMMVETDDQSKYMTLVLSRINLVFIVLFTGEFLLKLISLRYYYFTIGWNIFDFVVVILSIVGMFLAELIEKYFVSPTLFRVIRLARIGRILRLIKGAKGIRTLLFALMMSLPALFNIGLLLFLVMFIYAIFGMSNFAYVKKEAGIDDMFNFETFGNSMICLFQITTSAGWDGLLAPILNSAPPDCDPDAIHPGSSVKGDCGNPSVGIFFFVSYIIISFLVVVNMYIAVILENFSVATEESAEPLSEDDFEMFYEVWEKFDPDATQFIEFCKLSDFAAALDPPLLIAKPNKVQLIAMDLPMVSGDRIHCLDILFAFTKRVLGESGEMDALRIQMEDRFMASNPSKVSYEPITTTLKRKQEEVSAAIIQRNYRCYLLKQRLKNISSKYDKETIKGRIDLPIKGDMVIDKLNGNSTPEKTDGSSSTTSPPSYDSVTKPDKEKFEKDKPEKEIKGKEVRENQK
Chain of Cytochrome P450 2C9 (P11712 whole entry): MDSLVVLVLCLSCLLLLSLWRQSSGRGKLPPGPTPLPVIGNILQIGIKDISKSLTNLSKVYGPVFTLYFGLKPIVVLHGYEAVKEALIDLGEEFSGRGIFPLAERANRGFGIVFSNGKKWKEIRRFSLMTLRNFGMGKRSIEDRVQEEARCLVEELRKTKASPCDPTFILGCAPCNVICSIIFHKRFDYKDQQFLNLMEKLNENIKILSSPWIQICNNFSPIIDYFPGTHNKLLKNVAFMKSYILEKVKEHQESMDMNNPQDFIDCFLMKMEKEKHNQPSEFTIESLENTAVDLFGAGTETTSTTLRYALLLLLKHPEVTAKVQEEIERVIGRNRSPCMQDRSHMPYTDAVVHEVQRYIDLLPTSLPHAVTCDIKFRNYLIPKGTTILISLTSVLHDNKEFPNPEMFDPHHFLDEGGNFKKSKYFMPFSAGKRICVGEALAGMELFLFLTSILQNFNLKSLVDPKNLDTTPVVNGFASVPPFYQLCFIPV

COC[C@@H](NC(C)=O)C(=O)NCc1ccc(Oc2cccc(OC(F)(F)F)c2)cc1
V1/2 [1]: -25 mV
V1/2 [2]: -76.7 mV
V1/2 (CAD [3]): -84.6 mV
inhibition (INH) (Cytochrome P450 2C9): Not Active
NOAEL (Rattus norvegicus [4]): 60 mg/kg/day
Activity (Rattus norvegicus [5]): Toxic
Activity (Rattus norvegicus [6]): Toxic
inhibition [7]: inactive
half-life [8]: 4.63 h
TD50 at 0.25 h [9]: 40 mg/kg
inhibition [10]: Active
Activity (Rattus norvegicus [11]): Toxic
F (Rattus norvegicus [12]): 92%
Activity (Rattus norvegicus [13]): Toxic
inhibition (CAD [14]): Dose-dependent effect
inhibition (CAD [15]): 39%
inhibition [16]: inactive
inhibition at 0.5 h (CYP2C8): 16%
Activity (Rattus norvegicus [17]): Toxic
